Laboratory results published in ChEMBL document CHEMBL4330171, “Characterization of the Biosynthetic Gene Cluster for the Antibiotic Armeniaspirols in Streptomyces armeniacus” (2019).
≈ marks a conversion by molar mass, not a printed value. Calls of active or inactive are those of the source. The rule behind the calls is not given here.

Key:
Enterococcus faecium = test: Antibacterial activity against Enterococcus faecium ATCC 19434 after 24 hrs by broth microdilution assay; format: functional; settings: ATCC 19434, 24 h
Procedure, shortened: (§1)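 Twofold serial dilutions in LB broth, inoculated to a final 1 × 10^5 to 3 × 10^5 CFU/mL. Incubation at 37 °C for 24 h. MIC read visually as the lowest concentration giving no turbidity.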

Staphylococcus aureus [1] = test: Antibacterial activity against Staphylococcus aureus Newman after 24 hrs by broth microdilution assay; format: functional; procedure, shortened: as §1
Bacillus subtilis = test: Antibacterial activity against Bacillus subtilis 168 after 24 hrs by broth microdilution assay; format: functional; settings: subsp. subtilis str. 168, 24 h; procedure, shortened: as §1
Escherichia coli = test: Antibacterial activity against Escherichia coli MG1655 after 24 hrs by broth microdilution assay; format: functional, organism-based; settings: K-12 substr. MG1655; procedure, shortened: as §1
Acinetobacter baumannii = test: Antibacterial activity against Acinetobacter baumannii ATCC 19606 after 24 hrs by broth microdilution assay; format: functional, organism-based; settings: ATCC 19606 = CIP 70.34 = JCM 6841; procedure, shortened: as §1
Staphylococcus aureus [2] = test: Antibacterial activity against methicillin-resistant Staphylococcus aureus USA300 after 24 hrs by broth microdilution assay; format: functional; settings: USA300, 24 h
Enterococcus faecalis = test: Antibacterial activity against Enterococcus faecalis FA2-2 after 24 hrs by broth microdilution assay; format: functional; procedure, shortened: as §1
Klebsiella pneumoniae = test: Antibacterial activity against Klebsiella pneumoniae ATCC 35657 after 24 hrs by broth microdilution assay; format: functional, organism-based; procedure, shortened: as §1
Pseudomonas aeruginosa = test: Antibacterial activity against Pseudomonas aeruginosa PAO1 after 24 hrs by broth microdilution assay; format: functional, organism-based; procedure, shortened: as §1
Salmonella typhimurium = test: Antibacterial activity against Salmonella typhimurium ATCC 14028 after 24 hrs by broth microdilution assay; format: functional, organism-based; settings: Salmonella enterica subsp. enterica serovar Typhimurium; procedure, shortened: as §1
Shigella dysenteriae = test: Antibacterial activity against Shigella dysenteriae ATCC 13313 after 24 hrs by broth microdilution assay; format: functional, organism-based

| Structure (SMILES) | MIC (Enterococcus faecium) [µg/mL] | MIC (Staphylococcus aureus [1]) [µg/mL] | MIC (Bacillus subtilis) [µg/mL] | Activity (Escherichia coli) | Activity (Acinetobacter baumannii) | MIC (Staphylococcus aureus [2]) [µg/mL] | MIC (Enterococcus faecalis) [µg/mL] | Activity (Klebsiella pneumoniae) | Activity (Pseudomonas aeruginosa) | Activity (Salmonella typhimurium) | Activity (Shigella dysenteriae) |
| --- | --- | --- | --- | --- | --- | --- | --- | --- | --- | --- | --- |
| CC(C)CCCc1c(O)ccc2c1O[C@]1(NC(=O)C(Cl)=C1Cl)C2=O | > 32 | 8 (≈ 21.6 µM) | 16 (≈ 43.2 µM) | inactive | inactive | 16 (≈ 43.2 µM) | > 32 | inactive | inactive | inactive | inactive |
| CC[C@H](C)CCCc1c(O)ccc2c1O[C@]1(NC(=O)C(Cl)=C1Cl)C2=O | 32 (≈ 83.3 µM) | 8 (≈ 20.8 µM) | 8 (≈ 20.8 µM) | inactive | inactive | 8 (≈ 20.8 µM) | 32 (≈ 83.3 µM) | inactive | inactive | inactive | inactive |
| CC(C)CCCc1c(O)ccc2c1O[C@@]1(C=C(Cl)C(=O)N1C)C2=O | > 32 | 4 (≈ 11.4 µM) | 16 (≈ 45.7 µM) | inactive | inactive | 16 (≈ 45.7 µM) | > 32 | inactive | inactive | inactive | inactive |
| CCCCCCc1c(O)ccc2c1O[C@@]1(C=C(Cl)C(=O)N1)C2=O | > 32 | > 32 | > 32 | inactive | inactive | > 32 | > 32 | inactive | inactive | inactive | inactive |
| CCCCCCc1c(O)ccc(C(=O)c2cc(Cl)c(Cl)[nH]2)c1O | 2 (≈ 5.61 µM) | 1 (≈ 2.81 µM) | 0.5 (≈ 1.4 µM) | inactive | inactive | 1 (≈ 2.81 µM) | 2 (≈ 5.61 µM) | inactive | inactive | inactive | inactive |
| CC[C@H](C)CCCc1c(O)ccc(C(=O)c2cc(Cl)c(Cl)[nH]2)c1O | 2 (≈ 5.4 µM) | 1 (≈ 2.7 µM) | 0.5 (≈ 1.35 µM) | inactive | inactive | 2 (≈ 5.4 µM) | 8 (≈ 21.6 µM) | inactive | inactive | inactive | inactive |
| CC(C)CCCc1c(O)ccc(C(=O)c2cc(Cl)c(Cl)[nH]2)c1O | 2 (≈ 5.61 µM) | 1 (≈ 2.81 µM) | 0.5 (≈ 1.4 µM) | inactive | inactive | 1 (≈ 2.81 µM) | 8 (≈ 22.5 µM) | inactive | inactive | inactive | inactive |
| CC(C)CCCc1c(O)ccc2c1O[C@@]1(C=C(Cl)C(=O)N1)C2=O | > 32 | > 32 | > 32 | inactive | inactive | > 32 | > 32 | inactive | inactive | inactive | inactive |
| CCCCCCc1c(O)ccc2c1O[C@]1(C2=O)C(Cl)=C(Cl)C(=O)N1C [ARMENIASPIROLE A] | > 32 | 0.5 (≈ 1.3 µM) | 2 (≈ 5.2 µM) | inactive | inactive | 0.5 (≈ 1.3 µM) | 16 (≈ 41.6 µM) | inactive | inactive | inactive | inactive |
| CCCCCCc1c(O)ccc2c1O[C@]1(NC(=O)C(Cl)=C1Cl)C2=O | 32 (≈ 86.4 µM) | 8 (≈ 21.6 µM) | 8 (≈ 21.6 µM) | inactive | inactive | 16 (≈ 43.2 µM) | > 32 | inactive | inactive | inactive | inactive |
| CC[C@H](C)CCCc1c(O)ccc2c1O[C@@]1(C=C(Cl)C(=O)N1C)C2=O | > 32 | 2 (≈ 5.5 µM) | 8 (≈ 22 µM) | inactive | inactive | 8 (≈ 22 µM) | > 32 | inactive | inactive | inactive | inactive |
| CC(C)CCCc1c(O)ccc2c1O[C@]1(C2=O)C(Cl)=C(Cl)C(=O)N1C [ARMENIASPIROLE B] | > 32 | 0.5 (≈ 1.3 µM) | 4 (≈ 10.4 µM) | inactive | inactive | 2 (≈ 5.2 µM) | 32 (≈ 83.3 µM) | inactive | inactive | inactive | inactive |
| CCCCCCc1c(O)ccc2c1O[C@@]1(C=C(Cl)C(=O)N1C)C2=O | > 32 | 4 (≈ 11.4 µM) | 8 (≈ 22.9 µM) | inactive | inactive | 8 (≈ 22.9 µM) | > 32 | inactive | inactive | inactive | inactive |
| CN[C@H](CC(C)C)C(=O)N[C@H]1C(=O)N[C@@H](CC(N)=O)C(=O)N[C@H]2C(=O)N[C@H]3C(=O)N[C@H](C(=O)N[C@H](C(=O)O)c4cc(O)cc(O)c4-c4cc3ccc4O)[C@H](O)c3ccc(c(Cl)c3)Oc3cc2cc(c3O[C@@H]2O[C@H](CO)[C@@H](O)[C@H](O)[C@H]2O[C@H]2C[C@](C)(N)[C@H](O)[C@H](C)O2)Oc2ccc(cc2Cl)[C@H]1O [VANCOMYCIN] |  |  | 0.25 (≈ 0.173 µM) |  |  |  | 2 (≈ 1.38 µM) |  |  |  |  |
| CC[C@H](C)CCCc1c(O)ccc2c1O[C@]1(C2=O)C(Cl)=C(Cl)C(=O)N1C [ARMENIASPIROLE C] | > 32 | 0.5 (≈ 1.26 µM) | 2 (≈ 5.02 µM) | inactive | inactive | 0.5 (≈ 1.26 µM) | > 32 | inactive | inactive | inactive | inactive |
| CC[C@H](C)CCCc1c(O)ccc2c1O[C@@]1(C=C(Cl)C(=O)N1)C2=O | > 32 | > 32 | 16 (≈ 45.7 µM) | inactive | inactive | > 32 | > 32 | inactive | inactive | inactive | inactive |
